Experimental data as given in ChEMBL document CHEMBL1155387, “Substituted fused bicyclic pyrrolizinones as potent, orally bioavailable hNK1 antagonists” (Bioorg Med Chem Lett, 2010).
“And” between values parts separate entries of the source, which are not always exact repeats. Equal values may be shown once.

Assays:
Substance-P receptor [1] = target: T1, Substance-P receptor (Homo sapiens, UniProt P25103); assay: Antagonist activity at human NK1 receptor expressed in CHO cells assessed as inhibition of substance P-induced inositol phosphate generation at 100 nM; type: functional, cell-based
T1 sequence (P25103 whole entry): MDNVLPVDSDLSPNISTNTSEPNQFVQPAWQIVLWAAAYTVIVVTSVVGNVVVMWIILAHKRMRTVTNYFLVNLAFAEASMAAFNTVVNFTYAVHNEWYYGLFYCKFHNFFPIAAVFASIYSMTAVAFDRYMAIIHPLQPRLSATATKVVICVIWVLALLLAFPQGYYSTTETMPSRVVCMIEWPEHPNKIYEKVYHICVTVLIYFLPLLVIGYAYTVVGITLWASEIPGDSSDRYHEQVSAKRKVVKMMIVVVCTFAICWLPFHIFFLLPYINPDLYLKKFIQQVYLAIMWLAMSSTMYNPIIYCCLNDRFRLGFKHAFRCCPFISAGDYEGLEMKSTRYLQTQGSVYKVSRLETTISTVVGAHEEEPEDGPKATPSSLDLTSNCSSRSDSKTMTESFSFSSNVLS

Substance-P receptor [2] = target: T1, Substance-P receptor; assay: Displacement of [125I]substance P from human NK1 receptor expressed in CHO cells; type: cell-based
In short: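 Competition binding: [125I]-labelled substance P displaced from cloned human NK1 receptor expressed in CHO cells; IC50 reported as mean of n = 3.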

Substance-P receptor [3] = target: T1, Substance-P receptor; assay: Displacement of [125I]substance P from human NK1 receptor expressed in CHO cells in the presence of 50 percent human serum; type: cell-based
Gerbillinae [4] = assay: Inhibition of GR-73632-induced foot tapping in gerbils at 1 mg/kg, iv after 1 hr; type: functional
In short: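 Gerbils given 1 mg/kg iv; GR73632-induced foot tapping challenged 1 h after dosing; inhibition of tapping scored.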

[5] = Inhibition of sodium channel
In short: (§1)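 Ion-channel binding assay; IC50 values calculated for sodium channel and for calcium channel (diltiazem site).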

Gerbillinae [6] = assay: Inhibition of GR-73632-induced foot tapping in gerbils at 3 mg/kg, iv after 24 hrs; type: functional; conditions: for inhibition (INH): 3 mg/kg; for inhibition in vivo at 3 mg/kg: Gerbillinae, iv, 24 h
In short: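 Gerbils dosed iv at 3 mg/kg; foot tapping induced by NK1 agonist GR73632 evaluated 24 h post-dose; percent inhibition of the tapping response.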

[7] = Displacement of diltiazem […] from calcium channel; in short: as §1
[8] = Plasma clearance in rat; type: ADME, organism-based
[9] = Half life in rat; type: ADME, organism-based; conditions: in vivo
[10] = Volume of distribution in rat; type: ADME, organism-based; conditions: in vivo
[11] = Oral bioavailability in rat; type: ADME, organism-based; conditions: in vivo
[12] = Ratio of drug level in brain to plasma in rat at 1 mg/kg, iv after 4 hrs; type: ADME, organism-based; set-up: dose 1 mg/kg, route intravenous; conditions: brain and plasma
Gerbillinae [13] = assay: Inhibition of GR-73632-induced foot taping in iv dosed gerbils after 1 hr; type: functional; conditions: read-out: ID50 (the source's name)
Gerbillinae [14] = assay: Inhibition of GR-73632-induced foot taping in iv dosed gerbils after 24 hrs; type: functional; conditions: read-out: ID50 (the source's name)
Cytochrome P450 2D6 = Cytochrome P450 2D6 (Homo sapiens, UniProt P10635); assay: Inhibition of CYP2D6; type: ADME
Sequence of Cytochrome P450 2D6 (P10635 whole entry): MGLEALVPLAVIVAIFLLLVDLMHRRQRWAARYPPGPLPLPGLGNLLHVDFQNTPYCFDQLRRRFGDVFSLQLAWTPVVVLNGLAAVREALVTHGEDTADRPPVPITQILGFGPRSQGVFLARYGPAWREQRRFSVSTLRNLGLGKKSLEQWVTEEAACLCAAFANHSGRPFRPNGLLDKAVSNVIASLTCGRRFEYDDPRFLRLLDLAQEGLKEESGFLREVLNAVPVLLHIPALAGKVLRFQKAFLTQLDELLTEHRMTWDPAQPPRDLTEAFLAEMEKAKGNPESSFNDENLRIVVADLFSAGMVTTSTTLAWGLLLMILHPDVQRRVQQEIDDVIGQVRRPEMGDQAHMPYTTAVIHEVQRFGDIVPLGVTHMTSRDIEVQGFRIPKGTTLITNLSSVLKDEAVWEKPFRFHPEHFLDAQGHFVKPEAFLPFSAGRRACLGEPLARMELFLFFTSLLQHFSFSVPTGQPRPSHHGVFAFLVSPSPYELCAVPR

Cytochrome P450 3A4 = Cytochrome P450 3A4 (Homo sapiens, UniProt P08684); assay: Inhibition of CYP3A4; type: ADME
Sequence of Cytochrome P450 3A4 (P08684 whole entry): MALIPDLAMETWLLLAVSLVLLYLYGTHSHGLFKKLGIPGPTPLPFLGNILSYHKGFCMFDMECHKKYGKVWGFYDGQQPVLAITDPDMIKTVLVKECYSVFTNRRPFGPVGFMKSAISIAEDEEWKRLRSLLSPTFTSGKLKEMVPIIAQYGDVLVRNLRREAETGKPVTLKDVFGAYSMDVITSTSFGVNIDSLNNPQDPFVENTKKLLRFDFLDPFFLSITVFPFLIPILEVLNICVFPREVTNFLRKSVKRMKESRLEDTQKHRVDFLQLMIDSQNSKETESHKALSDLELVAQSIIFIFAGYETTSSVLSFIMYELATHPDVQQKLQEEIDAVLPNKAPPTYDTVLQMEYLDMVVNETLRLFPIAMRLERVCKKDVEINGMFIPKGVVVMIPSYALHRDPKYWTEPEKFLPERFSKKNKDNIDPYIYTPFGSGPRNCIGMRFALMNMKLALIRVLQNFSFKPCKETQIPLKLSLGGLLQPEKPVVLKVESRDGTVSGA

Cytochrome P450 2C9 = Cytochrome P450 2C9 (Homo sapiens, UniProt P11712); assay: Inhibition of CYP2C9; type: ADME
Sequence of Cytochrome P450 2C9 (P11712 whole entry): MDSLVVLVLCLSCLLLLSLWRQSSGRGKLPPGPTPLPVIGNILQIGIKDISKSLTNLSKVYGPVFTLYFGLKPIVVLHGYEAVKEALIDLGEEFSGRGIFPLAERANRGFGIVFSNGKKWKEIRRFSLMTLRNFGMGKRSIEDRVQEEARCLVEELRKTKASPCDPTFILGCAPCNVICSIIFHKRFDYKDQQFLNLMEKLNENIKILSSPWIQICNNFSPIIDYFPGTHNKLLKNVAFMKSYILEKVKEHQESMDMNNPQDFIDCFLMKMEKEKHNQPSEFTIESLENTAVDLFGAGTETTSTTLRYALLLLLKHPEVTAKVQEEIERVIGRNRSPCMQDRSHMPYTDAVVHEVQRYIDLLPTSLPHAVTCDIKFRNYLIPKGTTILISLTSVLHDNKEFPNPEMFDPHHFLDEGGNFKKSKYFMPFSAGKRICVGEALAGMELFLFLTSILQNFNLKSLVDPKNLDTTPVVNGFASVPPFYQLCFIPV

[15] = Stability in rat microsomes assessed as compound remaining after 60 mins; type: ADME, Microsome; conditions: read-out: Stability
[16] = Stability in rhesus monkey microsomes assessed as compound remaining after 60 mins; type: ADME, Macaca mulatta, Microsome; conditions: read-out: Stability
[17] = Stability in dog microsomes assessed as compound remaining after 60 mins; type: ADME, Canis lupus familiaris, Microsome; conditions: read-out: Stability
[18] = Stability in human microsomes assessed as compound remaining after 60 mins; type: ADME, Microsome; conditions: read-out: Stability

inhibition of substance P-induced inositol phosphate generation (Substance-P receptor [1]) | IC50 (Substance-P receptor [2]) | IC50 (Substance-P receptor [3]) | IC50 [5] | IC50 [7] | SMILES | further results
79% |  |  |  |  | C[C@@H](O[C@H]1CN2C(=O)CC(O)[C@H]2[C@@H]1c1ccc(F)cc1)c1cc(C(F)(F)F)cc(C(F)(F)F)c1 (single isomer, unassigned; 18b) [listing 1 of 2 here] | 
92% |  |  |  |  | C[C@@H](O[C@H]1CN2C(=O)C(N)C[C@H]2[C@@H]1c1ccc(F)cc1)c1cc(C(F)(F)F)cc(C(F)(F)F)c1 (stereo in doubt; 3a) [listing 1 of 2 here] | 
45% | 0.08 nM | 0.42 nM | 1400 nM | 767 nM | C[C@@H](O[C@H]1CN2C(=O)CC(C)(N)[C@H]2[C@@H]1c1ccc(F)cc1)c1cc(C(F)(F)F)cc(C(F)(F)F)c1 (some centres undefined) | inhibition in vivo at 3 mg/kg (Gerbillinae [6]): 100%
 | 0.08 nM | 2.1 nM | 1990 nM | 2380 nM | C[C@@H](O[C@H]1CN2C(=O)CC(O)[C@H]2[C@@H]1c1ccc(F)cc1)c1cc(C(F)(F)F)cc(C(F)(F)F)c1 (single isomer, unassigned; 18a) [listing 1 of 2 here] | inhibition in vivo at 3 mg/kg (Gerbillinae [6]): 100%
52% | 0.07 nM | 0.83 nM | 7820 nM | > 10000 nM | C[C@@H](O[C@H]1CN2C(=O)CC(n3cnnc3)[C@H]2[C@@H]1c1ccc(F)cc1)c1cc(C(F)(F)F)cc(C(F)(F)F)c1 (some centres undefined) | inhibition in vivo at 1 mg/kg (Gerbillinae [4]): 0%
 | 0.09 nM | 0.6 nM | 7720 nM | 1880 nM | C[C@@H](O[C@H]1CN2C(=O)CC(N)[C@H]2[C@@H]1c1ccc(F)cc1)c1cc(C(F)(F)F)cc(C(F)(F)F)c1 (stereo in doubt; 15a) [listing 1 of 2 here] | inhibition in vivo at 3 mg/kg (Gerbillinae [6]): 100%; clearance [8]: 8.9 mL/min/kg; half-life [9]: 7.7 h; Vd [10]: 5.9 L/kg; bioavailability [11]: 78%; Kp at 4 h [12]: 1.4; ED50 (Gerbillinae [13]): 0.88 mg/kg; ED50 (Gerbillinae [14]): 0.92 mg/kg; Activity (Cytochrome P450 2D6): 66 µM; Activity (Cytochrome P450 3A4): > 100 µM; Activity (Cytochrome P450 2C9): 45 µM; remaining at 1 h [15]: 85%; remaining at 1 h [16]: 91%; remaining at 1 h [17]: 89%; remaining at 1 h [18]: 66%
 | 0.14 nM | 5.6 nM | 5140 nM | 8060 nM | C[C@@H](O[C@H]1CN2C(=O)C(O)C[C@H]2[C@@H]1c1ccc(F)cc1)c1cc(C(F)(F)F)cc(C(F)(F)F)c1 (single isomer, unassigned) [listing 2 of 2 here] | inhibition in vivo at 3 mg/kg (Gerbillinae [6]): 95%
 | 0.07 nM | 2.7 nM |  |  | C[C@@H](O[C@H]1CN2C(=O)CC(O)[C@H]2[C@@H]1c1ccc(F)cc1)c1cc(C(F)(F)F)cc(C(F)(F)F)c1 (single isomer, unassigned; 18b) [listing 2 of 2 here] | 
 | 0.27 nM | 2.1 nM | 2820 nM | 98 nM | C[C@@H](O[C@H]1CN2C(=O)C(N)C[C@H]2[C@@H]1c1ccc(F)cc1)c1cc(C(F)(F)F)cc(C(F)(F)F)c1 (stereo in doubt; 3a) [listing 2 of 2 here] | inhibition in vivo at 3 mg/kg (Gerbillinae [6]): 99%
75% |  |  |  |  | C[C@@H](O[C@H]1CN2C(=O)CC(N)[C@H]2[C@@H]1c1ccc(F)cc1)c1cc(C(F)(F)F)cc(C(F)(F)F)c1 (stereo in doubt; 15a) [listing 2 of 2 here] | 
 | 0.06 nM | 0.38 nM | 239 nM | 214 nM | C[C@@H](O[C@H]1CN2C(=O)C(N)C[C@H]2[C@@H]1c1ccc(F)cc1)c1cc(C(F)(F)F)cc(C(F)(F)F)c1 (stereo in doubt; 3b) [listing 1 of 2 here] | inhibition (INH) (Gerbillinae [6]): 100%
 | 0.08 nM and 0.11 nM | 0.77 nM and 1.8 nM | 4980 nM and 558 nM | 1560 nM and 1360 nM | C[C@@H](O[C@H]1CN2C(=O)CC(N)[C@H]2[C@@H]1c1ccc(F)cc1)c1cc(C(F)(F)F)cc(C(F)(F)F)c1 (stereo in doubt; 15b) [listing 1 of 2 here] | 
65% |  |  |  |  | C[C@@H](O[C@H]1CN2C(=O)CC(O)[C@H]2[C@@H]1c1ccc(F)cc1)c1cc(C(F)(F)F)cc(C(F)(F)F)c1 (single isomer, unassigned; 18a) [listing 2 of 2 here] | 
87% and 63% |  |  |  |  | C[C@@H](O[C@H]1CN2C(=O)CC(N)[C@H]2[C@@H]1c1ccc(F)cc1)c1cc(C(F)(F)F)cc(C(F)(F)F)c1 (stereo in doubt; 15b) [listing 2 of 2 here] | 
59% |  |  |  |  | C[C@@H](O[C@H]1CN2C(=O)C(N)C[C@H]2[C@@H]1c1ccc(F)cc1)c1cc(C(F)(F)F)cc(C(F)(F)F)c1 (stereo in doubt; 3b) [listing 2 of 2 here] | 

Further lines, the compound ahead of its results:

SMILES | inhibition of substance P-induced inositol phosphate generation (Substance-P receptor [1]) | IC50 (Substance-P receptor [2]) | IC50 (Substance-P receptor [3]) | IC50 [5] | IC50 [7] | further results
C[C@@H](O[C@H]1CN2C(=O)CC(C)(O)[C@H]2[C@@H]1c1ccc(F)cc1)c1cc(C(F)(F)F)cc(C(F)(F)F)c1 (stereo in doubt; 20b) [listing 1 of 2 here] | 57% |  |  |  |  | 
C[C@@H](O[C@H]1CN2C(=O)C(n3cnnc3)C[C@H]2[C@@H]1c1ccc(F)cc1)c1cc(C(F)(F)F)cc(C(F)(F)F)c1 (single isomer, unassigned) [listing 1 of 2 here] |  | 0.05 nM | 1.8 nM | 5320 nM |  | inhibition in vivo at 1 mg/kg (Gerbillinae [4]): 0%
C[C@@H](O[C@H]1CN2C(=O)C(C)(O)C[C@H]2[C@@H]1c1ccc(F)cc1)c1cc(C(F)(F)F)cc(C(F)(F)F)c1 (stereo in doubt; 5b) [listing 1 of 2 here] |  | 0.04 nM | 0.8 nM | 3200 nM | 2180 nM | inhibition (INH) (Gerbillinae [6]): 100%
C[C@@H](O[C@H]1CN2C(=O)C(NCc3ccn[nH]3)C[C@H]2[C@@H]1c1ccc(F)cc1)c1cc(C(F)(F)F)cc(C(F)(F)F)c1 (some centres undefined) | 55% | 0.06 nM | 0.9 nM | 1470 nM | 598 nM | inhibition in vivo at 3 mg/kg (Gerbillinae [6]): 92%
C[C@@H](O[C@H]1CN2C(=O)C(n3cnnc3)C[C@H]2[C@@H]1c1ccc(F)cc1)c1cc(C(F)(F)F)cc(C(F)(F)F)c1 (stereo in doubt; 21a) [listing 1 of 2 here] | 81% |  |  |  |  | 
C[C@@H](O[C@H]1CN2C(=O)C(O)C[C@H]2[C@@H]1c1ccc(F)cc1)c1cc(C(F)(F)F)cc(C(F)(F)F)c1 (stereo in doubt; 2b) | 60% |  |  |  |  | 
C[C@@H](O[C@H]1CN2C(=O)C(n3cnnc3)C[C@H]2[C@@H]1c1ccc(F)cc1)c1cc(C(F)(F)F)cc(C(F)(F)F)c1 (stereo in doubt; 21a) [listing 2 of 2 here] |  | 0.07 nM | 1.9 nM | > 10000 nM | > 10000 nM | 
C[C@@H](O[C@H]1CN2C(=O)CC(C)(O)[C@H]2[C@@H]1c1ccc(F)cc1)c1cc(C(F)(F)F)cc(C(F)(F)F)c1 (stereo in doubt; 20a) [listing 1 of 2 here] |  | 0.07 nM | 1.1 nM | 2210 nM | 2210 nM | inhibition in vivo at 3 mg/kg (Gerbillinae [6]): 96%
C[C@@H](O[C@H]1CN2C(=O)CC(C)(O)[C@H]2[C@@H]1c1ccc(F)cc1)c1cc(C(F)(F)F)cc(C(F)(F)F)c1 (stereo in doubt; 20b) [listing 2 of 2 here] |  | 0.06 nM | 2.6 nM |  |  | 
C[C@@H](O[C@H]1CN2C(=O)C(O)C[C@H]2[C@@H]1c1ccc(F)cc1)c1cc(C(F)(F)F)cc(C(F)(F)F)c1 (single isomer, unassigned) [listing 1 of 2 here] | 90% |  |  |  |  | 
C[C@@H](O[C@H]1CN2C(=O)C(C)(O)C[C@H]2[C@@H]1c1ccc(F)cc1)c1cc(C(F)(F)F)cc(C(F)(F)F)c1 (stereo in doubt; 5b) [listing 2 of 2 here] | 45% |  |  |  |  | 
C[C@@H](O[C@H]1CN2C(=O)C(C)(O)C[C@H]2[C@@H]1c1ccc(F)cc1)c1cc(C(F)(F)F)cc(C(F)(F)F)c1 (single isomer, unassigned) [listing 1 of 2 here] | 70% |  |  |  |  | 
C[C@@H](O[C@H]1CN2C(=O)CC(NCc3ccn[nH]3)[C@H]2[C@@H]1c1ccc(F)cc1)c1cc(C(F)(F)F)cc(C(F)(F)F)c1 (some centres undefined) | 68% | 0.13 nM | 1.83 nM | 2970 nM | 2390 nM | inhibition in vivo at 3 mg/kg (Gerbillinae [6]): 94%
C[C@@H](O[C@H]1CN2C(=O)CC(C)(O)[C@H]2[C@@H]1c1ccc(F)cc1)c1cc(C(F)(F)F)cc(C(F)(F)F)c1 (stereo in doubt; 20a) [listing 2 of 2 here] | 28% |  |  |  |  | 
C[C@@H](O[C@H]1CN2C(=O)C(n3cnnc3)C[C@H]2[C@@H]1c1ccc(F)cc1)c1cc(C(F)(F)F)cc(C(F)(F)F)c1 (single isomer, unassigned) [listing 2 of 2 here] | 74% |  |  |  |  | 
C[C@@H](O[C@H]1CN2C(=O)C(C)(O)C[C@H]2[C@@H]1c1ccc(F)cc1)c1cc(C(F)(F)F)cc(C(F)(F)F)c1 (single isomer, unassigned) [listing 2 of 2 here] |  | 0.09 nM | 2.5 nM | 4820 nM | 1870 nM | inhibition in vivo at 3 mg/kg (Gerbillinae [6]): 98%
C[C@@H](O[C@H]1CN2C(=O)C(NCc3nn[nH]c3CN(C)C)C[C@H]2[C@@H]1c1ccc(F)cc1)c1cc(C(F)(F)F)cc(C(F)(F)F)c1 (some centres undefined) | 40% | 0.13 nM | 1.4 nM | 2410 nM | 301 nM | inhibition in vivo at 1 mg/kg (Gerbillinae [4]): 88%
